Test results as given in ChEMBL document CHEMBL4316593 (Eur J Med Chem, 2019).
pIC50: −log10 of the molar value. Calls of active or inactive are those of the source. No cut-off for these calls is given here.

What was measured:
[1] = Inhibition of RTK/PI3K/AKT/mTOR signaling in human U87 cells assessed as down regulation of COG1 gene expression at cytotoxic IC50 measured after 48 hrs relative to control; format: cell-based; conditions: U-87MG ATCC
Method in brief: (§1)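 U87 cells grown in MEM with 10% FBS at 37°C, 5% CO2. Cells exposed to IC50 of test compound for 48 hrs, alongside untreated and cisplatin controls, each condition in triplicate. RNA isolated and profiled; differential expression called with DESeq2 (q-value < 0.05, fold change > 1.5), fold change versus untreated.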

[2] = Inhibition of RTK/PI3K/AKT/mTOR signaling in human U87 cells assessed as up regulation of solute carrier family 12 member 9 gene expression at cytotoxic IC50 measured after 48 hrs relative to control; format: cell-based; conditions: U-87MG ATCC
U-87 MG [3] = assay: Cell cycle arrest in human U87 cells assessed as change in CDK6 gene expression at cytotoxic IC50 measured after 48 hrs […] relative to control; format: functional, U-87MG ATCC
Method in brief: (§2)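 U87 expression profiling. Cells incubated 48hrs at 37°C, 5% CO₂ with the IC₅₀ concentration, alongside a cisplatin and an untreated control, in triplicate. RNA was isolated by one common protocol and profiled. DEGs were called with DESeq2 (q < 0.05, fold change > 1.5) and expressed as fold change versus untreated.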

U-87 MG [4] = assay: Cell cycle arrest in human U87 cells assessed as change in MDM2 gene expression at cytotoxic IC50 measured after 48 hrs […] relative to control; format: functional, U-87MG ATCC; method in brief: as §2
[5] = Inhibition of RTK/PI3K/AKT/mTOR signaling in human U87 cells assessed as up regulation of T-cell lymphoma invasion and metastasis 1 gene expression at cytotoxic IC50 measured after 48 hrs relative to control; format: cell-based
U-87 MG [6] = assay: Cytotoxicity against human U87 cells assessed as reduction in cell proliferation by phase contrast microscopic analysis; format: functional, cell-based; conditions: U-87MG ATCC
[7] = Inhibition of RTK/PI3K/AKT/mTOR signaling in human U87 cells assessed as up regulation of neuron navigator 1 gene expression at cytotoxic IC50 measured after 48 hrs relative to control; format: cell-based
[8] = Inhibition of RTK/PI3K/AKT/mTOR signaling in human U87 cells assessed as down regulation of COX17 gene expression at cytotoxic IC50 measured after 48 hrs relative to control; format: cell-based; conditions: U-87MG ATCC; method in brief: as §1
U-87 MG [9] = assay: Induction of DNA damage in human U87 cells assessed as change in CDK1 gene expression at cytotoxic IC50 measured after 48 hrs […] relative to control; format: functional, U-87MG ATCC; method in brief: as §2
U-87 MG [10] = assay: Induction of apoptosis in human U87 cells assessed as apoptotic cells at cytotoxic IC50 measured after 48 hrs by Annexin V-FITC/propidium iodide staining based flow cytometry (reference value: 22.4%); format: functional, U-87MG ATCC
U-87 MG [11] = assay: Induction of apoptosis in human U87 cells assessed as change in ACTG1 gene expression at cytotoxic IC50 measured after 48 hrs […] relative to control; format: functional, U-87MG ATCC; method in brief: as §1
[12] = Inhibition of RTK/PI3K/AKT/mTOR signaling in human U87 cells assessed as down regulation of TSPAN33 gene expression at cytotoxic IC50 measured after 48 hrs relative to control; format: cell-based; conditions: U-87MG ATCC
Method in brief: (§3)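 Cells were exposed for 48hrs at 37°C in humidified 5% CO₂ to the compound at its previously determined IC₅₀, with Cisplatin at its IC₅₀ and an untreated negative control alongside. Each condition was run in triplicate. RNA was isolated from all samples by the same protocol. Genes were called differentially expressed by DESeq2 at q-value < 0.05 and fold change > 1.5.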

U-87 MG [13] = assay: Cell cycle arrest in human U87 cells assessed as accumulation at G1 phase at cytotoxic IC50 measured after 48 hrs by propidium iodide staining based fluorescence cell imaging analysis (reference value: 39.7%); format: functional, U-87MG ATCC
Method in brief: (§4)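 Cell cycle by PI staining. Cells seeded at 1×10^6 and grown overnight at 37°C, 5% CO₂, then exposed for 48hrs at their IC₅₀ concentration, with DMSO and cisplatin controls. Cells were trypsinized, washed in cold PBS and fixed in 70% ethanol at 4°C for 30 min. They were stained with PI in Triton X-100/RNase for 15 min at 37°C and imaged by fluorescence microscopy. Reported as mean ± S.E.M of triplicates.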

U-87 MG [14] = assay: Cell cycle arrest in human U87 cells assessed as accumulation at S-phase at cytotoxic IC50 measured after 48 hrs by propidium iodide staining based fluorescence cell imaging analysis (reference value: 19.2%); format: functional, U-87MG ATCC; method in brief: as §4
[15] = Inhibition of RTK/PI3K/AKT/mTOR signaling in human U87 cells assessed as down regulation of TOMM34 gene expression at cytotoxic IC50 measured after 48 hrs relative to control; format: cell-based; conditions: U-87MG ATCC; method in brief: as §3
[16] = Inhibition of RTK/PI3K/AKT/mTOR signaling in human U87 cells assessed as up regulation of INHBE gene expression at cytotoxic IC50 measured after 48 hrs relative to control; format: cell-based; conditions: U-87MG ATCC; method in brief: as §3
[17] = Inhibition of RTK/PI3K/AKT/mTOR signaling in human U87 cells assessed as up regulation of FAM131C gene expression at cytotoxic IC50 measured after 48 hrs relative to control; format: cell-based; conditions: U-87MG ATCC; method in brief: as §3
[18] = Inhibition of RTK/PI3K/AKT/mTOR signaling in human U87 cells assessed as down regulation of XPO6 gene expression at cytotoxic IC50 measured after 48 hrs relative to control; format: cell-based; conditions: U-87MG ATCC; method in brief: as §3
[19] = Inhibition of RTK/PI3K/AKT/mTOR signaling in human U87 cells assessed as up regulation of CAPN1 gene expression at cytotoxic IC50 measured after 48 hrs relative to control; format: cell-based; conditions: U-87MG ATCC; method in brief: as §3
[20] = Inhibition of RTK/PI3K/AKT/mTOR signaling in human U87 cells assessed as down regulation of POP4 gene expression at cytotoxic IC50 measured after 48 hrs relative to control; format: cell-based; conditions: U-87MG ATCC; method in brief: as §3
U-87 MG [21] = assay: Induction of apoptosis in human U87 cells assessed as change in PIDD1 gene expression at cytotoxic IC50 measured after 48 hrs […] relative to control; format: functional, U-87MG ATCC; method in brief: as §1
U-87 MG [22] = assay: Induction of DNA damage in human U87 cells assessed as change in PIDD1 gene expression at cytotoxic IC50 measured after 48 hrs […] relative to control; format: functional, U-87MG ATCC; method in brief: as §2
U-87 MG [23] = assay: Cytotoxicity against human U87 cells assessed as reduction in cell proliferation measured after 48 hrs by trypan blue dye-based cell counting analysis
U-87 MG [24] = assay: Induction of oxidative stress in human U87 cells assessed as increase in redox level at cytotoxic IC50 measured after 5 hrs by H2DCFDA dye based fluorescence assay relative to control; format: functional, U-87MG ATCC
Method in brief: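 Cells grown overnight, exposed to IC50 for 5 hrs at 37°C with negative, positive (H2O2) and blank controls, plus solvent baseline. Pelleted, loaded with 2 µM H2DCFDA for 30 min at 37°C, washed, resuspended in warm medium, 20 min at room temperature. Fluorescence read at ex 485/em 535 nm.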

[25] = Inhibition of RTK/PI3K/AKT/mTOR signaling in human U87 cells assessed as down regulation of PTGES3 gene expression at cytotoxic IC50 measured after 48 hrs relative to control; format: cell-based; conditions: U-87MG ATCC; method in brief: as §3
[26] = Inhibition of RTK/PI3K/AKT/mTOR signaling in human U87 cells assessed as down regulation of WDR62 gene expression at cytotoxic IC50 measured after 48 hrs relative to control; format: cell-based; conditions: U-87MG ATCC; method in brief: as §3
U-87 MG [27] = assay: Induction of apoptosis in human U87 cells assessed as change in GADD45A gene expression at cytotoxic IC50 measured after 48 hrs […] relative to control; format: functional, U-87MG ATCC; method in brief: as §1

CC(=O)C(=NNc1ccccc1C#N)C(C)=O
log2FC [1]: -0.632
log2FC [2]: 0.907
fold change (FC) (U-87 MG [3]): -1.311
fold change (FC) (U-87 MG [4]): 1.471
log2FC [5]: 0.812
Activity (U-87 MG [6]): Active
log2FC [7]: 0.879
log2FC [8]: -1.13
fold change (FC) (U-87 MG [9]): 1.569
Activity (U-87 MG [10]): 68.7%
log2FC (U-87 MG [11]): -1.416
log2FC [12]: -0.666
Activity (U-87 MG [13]): 47.7%
Activity (U-87 MG [14]): 2.8%
log2FC [15]: -1.47
log2FC [16]: 2.96
log2FC [17]: 2.04
log2FC [18]: -0.363
log2FC [19]: 0.475
log2FC [20]: -0.816
log2FC (U-87 MG [21]): 2.467
fold change (FC) (U-87 MG [22]): 2.467
pIC50 (U-87 MG [23]): 3.97
Activity (U-87 MG [24]): 9.5%
log2FC [25]: -0.422
log2FC [26]: -1.86
log2FC (U-87 MG [27]): -0.9679
